Columns and labels:
[1] = folding enthalpy; higher = less favourable; fluorescence melt of hairpins on a sequencing array, two-state fit; conditions: sodium 0.088 M
Procedure, shortened: (§1)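 On a sequenced MiSeq flow cell, library hairpins with annealed Cy3 and quencher oligos were imaged for Cy3 fluorescence in 2.5 °C steps up to 60 °C, in 50 mM Na-HEPES pH 8.0, 25 mM NaCl. Normalisation used pre-quench Cy3 and control constructs. Bootstrapped two-state fits gave melting temperature and folding enthalpy, combined by inverse variance across four replicates and with fitted temperatures raised by 9.35 °C to match UV melts.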

[2] = melting temperature; fluorescence melt of hairpins on a sequencing array, two-state fit, raised by 9.35 °C to match UV melts; conditions: sodium 0.088 M
Procedure, shortened: as §1

Row | Sequence | folding enthalpy [1] [kcal/mol] | Tm [2] [°C]
1 | GATCAGGATGCTGATC ((((((....)))))) | -43.3 | 50.3
2 | GATCAGGCACCTGATC ((((((....)))))) | -41.7 | 55.4
3 | GATCAGGCACTGATC ((((((...)))))) | -43.6 | 59.8
4 | GATCAGGCCACTGATC ((((((....)))))) | -36.4 | 60.8
5 | GATCAGGCTCTGATC ((((((...)))))) | -35.2 | 49.1
6 | GATCAGGGAAACTTGATC (((((.(....).))))) | -30.7 | 38.2
7 | GATCAGGGAACTGATC ((((((....)))))) | -33 | 55.5
8 | GATCAGGGAGCTGATC ((((((....)))))) | -35.2 | 52.4
9 | GATCAGGGCCCTGATC ((((((....)))))) | -58.9 | 60.3
10 | GATCAGGGCGCTGATC ((((((....)))))) | -47.4 | 55.4
11 | GATCAGGGGGCTGATC ((((((....)))))) | -38.3 | 49.7
12 | GATCAGGGGTCTGATC ((((((....)))))) | -32.6 | 50.8
13 | GATCAGGTACCTGATC ((((((....)))))) | -40.6 | 58.8
14 | GATCAGGTACTGATC ((((((...)))))) | -41.1 | 61.4
15 | GATCAGGTATCTGATC ((((((....)))))) | -40.8 | 57.5
16 | GATCAGGTCACTGATC ((((((....)))))) | -45.8 | 59.4
17 | GATCAGTACTCTGATC ((((((....)))))) | -43.4 | 50.4
18 | GATCAGTAGGCTGATC ((((((....)))))) | -42.3 | 52.4
19 | GATCAGTATGCTGATC ((((((....)))))) | -36.1 | 55.2
20 | GATCAGTCAGCTGATC ((((((....)))))) | -40.9 | 51.3
21 | GATCAGTGACCTGATC ((((((....)))))) | -30.1 | 48.7
22 | GATCAGTGGCTGATC ((((((...)))))) | -22 | 49.7
23 | GATCAGTGTTCTGATC ((((((....)))))) | -37.3 | 50.2
24 | GATCAGTTCCCTGATC ((((((....)))))) | -32 | 49.7

Row | Sequence | folding enthalpy [1] [kcal/mol] | Tm [2] [°C]
25 | GATCATAAAATGATC ((((((...)))))) | -30.7 | 48
26 | GATCATAAAGATGATC ((((((....)))))) | -24.4 | 40
27 | GATCATAACCATGATC ((((((....)))))) | -35.7 | 47.4
28 | GATCATAAGAATGATC ((((((....)))))) | -27.7 | 40.1
29 | GATCATAAGATGATC ((((((...)))))) | -31.1 | 46.6
30 | GATCATACACATGATC ((((((....)))))) | -36 | 47.2
31 | GATCATACTGATGATC ((((((....)))))) | -30.2 | 46.3
32 | GATCATAGCGATGATC ((((((....)))))) | -44.1 | 46.9
33 | GATCATAGGATGATC ((((((...)))))) | -30.8 | 48.3
34 | GATCATAGGCATGATC ((((((....)))))) | -32.4 | 48.5
35 | GATCATAGGTATGATC ((((((....)))))) | -40.5 | 49.1
36 | GATCATATAGATGATC ((((((....)))))) | -36.2 | 45.6
37 | GATCATCACGATGATC ((((((....)))))) | -42.6 | 51.8
38 | GATCATCATATGATC ((((((...)))))) | -35.5 | 47.2
39 | GATCATCCAGATGATC ((((((....)))))) | -37.5 | 50.3
40 | GATCATCCTAATGATC ((((((....)))))) | -35 | 49
41 | GATCATCGCCATGATC ((((((....)))))) | -35.7 | 46.3
42 | GATCATCGCTATGATC ((((((....)))))) | -38.8 | 47.2
43 | GATCATCTCAATGATC ((((((....)))))) | -41.6 | 48.9
44 | GATCATGAACATGATC ((((((....)))))) | -41 | 54
45 | GATCATGACAATGATC ((((((....)))))) | -40.6 | 56.6
46 | GATCATGACCATGATC ((((((....)))))) | -41.5 | 55.2
47 | GATCATGCACATGATC ((((((....)))))) | -41.5 | 56.3
48 | GATCATGCCTATGATC ((((((....)))))) | -42.4 | 52.3

— the array DNA melting data of Ke et al. (doi:10.1101/2024.01.08.574731)
